S100A4 MyoIIA: inhibitors of S100A4-myosin IIA peptide binding, primary screen, biochemical, fluorescence polarization, TAMRA-MyoIIA peptide. 360,000 compounds, 0.14% hits. inhibition, % at 10.7 µM. AID 652163, 2013;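 active = mean inhibition of at least 70% across replicates, with every replicate also reaching that level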
Target sequence (P26447 whole entry, looked up): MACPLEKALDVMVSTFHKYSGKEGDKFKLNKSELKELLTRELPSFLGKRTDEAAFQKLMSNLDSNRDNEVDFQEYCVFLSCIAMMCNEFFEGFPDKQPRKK
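Material: S100A4 monomer protein | Medium: HEPES pH 7.2 with CaCl2, KCl, NaCl, DTT, Triton | Reagent: Labelled myosin peptide probe, 5 nM | Doses: One dose per compound | Times: 5 min incubation before reading | Benchmarks: Neutral control DMSO, positive control TFP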
E-selectin induc: E-selectin induction in HUVECs, primary screen, imaging, HUVEC, immunofluorescence imaging, single point; P16581; 260,000 compounds, 0.37% hits; normalized: neutral wells 0, TNF-alpha wells 100; activation, % at 7.58 µM;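 active = mean E-selectin-positive cell signal at least 10% of the positive control, reached in at least 60% of replicates, without over 20% cell loss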
Target sequence (P16581 whole entry, looked up): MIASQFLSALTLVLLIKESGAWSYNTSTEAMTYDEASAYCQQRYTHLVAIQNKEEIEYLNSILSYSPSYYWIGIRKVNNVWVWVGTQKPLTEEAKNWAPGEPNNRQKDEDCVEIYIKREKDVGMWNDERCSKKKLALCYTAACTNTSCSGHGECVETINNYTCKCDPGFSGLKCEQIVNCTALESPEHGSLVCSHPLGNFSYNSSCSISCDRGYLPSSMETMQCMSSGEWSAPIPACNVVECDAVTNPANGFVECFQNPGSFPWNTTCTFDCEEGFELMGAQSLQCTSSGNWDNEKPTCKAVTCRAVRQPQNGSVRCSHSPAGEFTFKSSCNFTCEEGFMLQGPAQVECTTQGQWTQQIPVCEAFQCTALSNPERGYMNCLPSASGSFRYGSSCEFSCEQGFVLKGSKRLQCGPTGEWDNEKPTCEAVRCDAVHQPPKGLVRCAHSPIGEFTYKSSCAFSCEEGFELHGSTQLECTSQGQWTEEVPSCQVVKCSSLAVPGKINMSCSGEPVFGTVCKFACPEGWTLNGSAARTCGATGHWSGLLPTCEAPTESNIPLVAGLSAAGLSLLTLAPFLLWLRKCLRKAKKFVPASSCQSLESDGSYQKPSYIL
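Test system – human umbilical vein endothelial cells (HUVEC), E-selectin induction · Input – 3,000 HUVEC seeded per well · Buffer or medium – EGM-2, gelatin · Compound dosing – single-point compound dose · Detection – immunofluorescence imaging · Measure – percent E-selectin-positive cells · Controls – TNF-alpha high, DMSO low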
miR122 inh: miR-122 Renilla sensor signal increase in Huh7, primary screen, miR-122 inhibitor project, cell-based, single point, plate reader. 340,000 compounds, 0.3% hits. activation (reporter increase), % at 12.5 µM. Huh7 miR-122 Renilla luciferase sensor, 48 h; neutral wells = 0, positive control = 100;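 active = mean replicate activation score at least 90 and every replicate individually at or above 90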;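 note: higher luciferase means less miR-122 activity so hits act as miR-122 inhibitors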
FGF22 binding: binders of human FGF22 protein, primary screen, FGF22 synaptogenesis inhibitor project, biophysical, thermal shift, single point; Fibroblast growth factor 22 (Homo sapiens), Q9HCT0; recombinant FGF22 thermal shift, SYPRO orange fluorescence; percent of sucrose octasulfate shift, DMSO zero; activity (Tm shift, normalised), % at 9.99 µM; 340,000 compounds, 1.5% hits;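 active = mean Tm shift, scaled 0 neutral to 100 positive control, at about 1.3% or above, every replicate too, limit read from the data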
SIRT5 inh: SIRT5 desuccinylase inhibitors, primary screen, biochemical, fluorescence imaging, single point, set 5; NAD-dependent protein deacylase sirtuin-5, mitochondrial (Homo sapiens), Q9NXA8; Purified SirT5, succinyl-peptide AMC, trypsin-coupled fluorescence; inhibition, % at 15 µM; 330,000 compounds, 1.1% hits; in the data active = inhibition above about 15%
Of the large screens only hits and unclear results are named; the others gave an inactive call; ! = a repeat was not active; [ ] = dose if it differs, or a comment. Rows were chosen to be rich in hits. Some 2.5% of all compounds tested hit in one or more screens of this group.

CO[C@@H]1CN(C)C(=O)c2cc(NC(=O)Nc3cccc(Cl)c3)ccc2OC[C@@H](C)N(C(=O)Nc2c(C)noc2C)C[C@@H]1C	none (no result: S100A4 MyoIIA, FGF22 binding, SIRT5 inh)
COc1ccc(CNC(=O)CN2C(=O)C3C4C=CC(C4)C3C2=O)cc1 (centres undefined)	SIRT5 inh 109.3 (no result: miR122 inh)
COc1ccccc1N=C1SC(C(=O)Nc2cccc(Cl)c2Cl)C(N)=C1C(N)=O (centres undefined)	SIRT5 inh 21 (no result: miR122 inh)
CCC(=O)N1CCc2cc(S(=O)(=O)N(C)c3ccc(OC)cc3OC)ccc21	none (no result: miR122 inh)
Cc1ccc(NC(=O)COC(=O)c2cccnc2Cl)cc1S(=O)(=O)N1CCOCC1	none (no result: E-selectin induc)
Cc1cc(/C=C2/C(=O)N(C)C(=S)N2C)ccc1N1CCCC1	FGF22 binding 42.9
CSc1ncc(Cl)c(C(=O)Nc2ccccc2C)n1	none (no result: miR122 inh)
C[C@@H]1CN([C@@H](C)CO)C(=O)c2cc(NC(=O)c3ccncc3)ccc2O[C@@H](C)CCCCO[C@H]1CN(C)Cc1ccc(C(F)(F)F)cc1	none
Cc1ccc(NC(=O)CN2C(=O)S/C(=C\c3cc(C)n(-c4ccc(C(=O)O)cc4)c3C)C2=O)cc1	FGF22 binding 44
CCCNC(=O)[C@@H]1[C@@H](CO)[C@@H]2Cn3c(cccc3=O)[C@H]1N2CCC(F)(F)F	S100A4 MyoIIA 123 (no result: miR122 inh)
C[C@H](CO)N1C[C@H](C)[C@@H](CN(C)S(=O)(=O)c2cn(C)cn2)Oc2ccc(NC(=O)Nc3ccccc3)cc2CC1=O	none
CC(C)C#Cc1ccc2c(c1)O[C@@H](CN(C)Cc1ccccn1)[C@@H](C)CN([C@H](C)CO)S2(=O)=O	none
C[C@@H]1CN([C@@H](C)CO)S(=O)(=O)c2ccc(-c3cccc(C(=O)N(C)C)c3)cc2O[C@@H]1CN(C)Cc1ccc2c(c1)OCO2	none (no result: E-selectin induc)
O=C(OCc1nc2ccccc2s1)c1ccccc1O	none (no result: E-selectin induc, miR122 inh)
CC(=O)Nc1nc(C(=O)O)cs1	FGF22 binding 43 (no result: E-selectin induc)
CCS(=O)(=O)N1CC2(C1)[C@H](c1ccccc1)[C@H](CO)N2CC1CCCC1	none (no result: miR122 inh)
CC1=CC(C)(C)N(S(=O)(=O)c2ccc(C)cc2)c2cc(C)ccc21	miR122 inh 94 (no result: S100A4 MyoIIA, E-selectin induc, FGF22 binding, SIRT5 inh)
CC(C)(C)NS(=O)(=O)c1ccc(NC(=S)NC(=O)C2CC2)cc1	miR122 inh 196
COc1ccc(C(=O)Nc2ccc(C(=O)NCCc3ccccc3)cc2)cc1	FGF22 binding 44.1 (no result: E-selectin induc, miR122 inh)
Cn1cccc1/C=C1/SC(=O)N(CC(=O)N2CCCC2)C1=O	FGF22 binding 43 (no result: E-selectin induc, miR122 inh)
COc1cccc(C#Cc2ccc3c(c2)O[C@@H](CN(C)C(=O)c2ccccn2)[C@@H](C)CN([C@H](C)CO)S3(=O)=O)c1	SIRT5 inh 16.0!
CCCN1[C@H](C(=O)NCCCN2CCOCC2)[C@@H](CO)[C@@H]2Cn3c(ccc(-c4ccccc4)c3=O)[C@@H]21	none
COC(=O)[C@]1(C)N[C@H](CN(C)C(C)=O)[C@@H]2C(=O)N(Cc3ccccc3)C(=O)[C@@H]21	FGF22 binding 44 (no result: miR122 inh, SIRT5 inh)
Cc1ccccc1Nc1ccc2nonc2c1[N+](=O)[O-]	SIRT5 inh 29 (no result: E-selectin induc, miR122 inh)
COC(=O)C1CCN(Cc2ccc(OCCCN3CCN(c4ccc([N+](=O)[O-])cc4)CC3)cc2)CC1	SIRT5 inh 15.8 (no result: miR122 inh)
Cc1noc(C)c1NC(=O)Nc1ccc2c(c1)CC(=O)N([C@H](C)CO)C[C@H](C)[C@@H](CN(C)S(=O)(=O)c1ccccc1)O2	none
CN1C(=O)c2cc(NC(=O)Cc3ccccc3)ccc2OC[C@@H]2O[C@H](CC(=O)NC3CCC3)CC[C@@H]21	miR122 inh 125.0[16.7 µM]
C[C@H]1CN([C@@H](C)CO)C(=O)c2cccc(NC(=O)C3CCOCC3)c2O[C@@H]1CN(C)Cc1ccc(C(=O)O)cc1	none
COc1ccc(CN(C)C[C@H]2OCCCC[C@H](C)Oc3ccc(NC(=O)Nc4ccc(OC)cc4)cc3C(=O)N([C@@H](C)CO)C[C@@H]2C)cc1	none
Clc1cccc(Cc2c(-c3ccco3)nc3ccc(Br)cn23)c1	none (no result: E-selectin induc)
CCN(C[C@@H]1N[C@@H](CO)[C@@H]1c1ccc(C2=CCCC2)cc1)C(=O)c1ccncc1	none
COc1cccc(NS(=O)(=O)c2cc(C)sc2C)c1	miR122 inh 121 (no result: S100A4 MyoIIA, E-selectin induc, FGF22 binding, SIRT5 inh)
O=C(NC1CCCC1)N1CCCCN2[C@H](C1)[C@@H](c1ccc(/C=C/c3ccccc3)cc1)[C@@H]2CO	SIRT5 inh 16
O=C(NCC1CCCN(Cc2ccccc2F)C1)c1cccc(C(F)(F)F)c1 (centres undefined)	FGF22 binding 43 (no result: E-selectin induc, miR122 inh)
C[C@@H]1CN([C@@H](C)CO)C(=O)c2cccc(NC(=O)c3nc4ccccc4s3)c2O[C@H]1CN(C)Cc1ccc(C(F)(F)F)cc1	SIRT5 inh 22.4
C[C@@H]1CN([C@H](C)CO)C(=O)c2cc(C3=CCCC3)cnc2O[C@@H]1CN(C)C(=O)Nc1ccc(C(F)(F)F)cc1	none
CC(C)n1c(SCc2ccccc2F)nc2c1c(=O)n(C)c(=O)n2C	none (no result: E-selectin induc, miR122 inh, SIRT5 inh)
Cn1[nH]c(C(F)(F)F)c(C=Nc2ccc(Cl)cc2)c1=O	none (no result: E-selectin induc)
CN=C(Nc1cc(C)nn1-c1ccccc1)c1ccccc1F	SIRT5 inh 16 (no result: E-selectin induc)
Cc1ccc(S(=O)(=O)Nc2cccc3c2O[C@H](CN(C)S(=O)(=O)c2cccs2)[C@H](C)CN([C@@H](C)CO)C3=O)cc1	none (no result: miR122 inh)
COc1ccc2c3c([nH]c2c1)[C@@H](CO)N(C(=O)C1CC1)CC31CN(Cc2nccs2)C1	none (no result: miR122 inh)
COc1ccc(Nc2c(-c3ccc(C)cc3)nc3cnccn23)cc1	SIRT5 inh 18 (no result: miR122 inh)
Cc1cc(=O)[nH]c(/N=C(\N)Nc2ccc3c(c2)OCCO3)n1	FGF22 binding 43.6 (no result: E-selectin induc)
CO[C@@H]1CN(C)C(=O)c2cc(NC(=O)Nc3cc(Cl)cc(Cl)c3)ccc2OC[C@@H](C)NC[C@@H]1C	none (no result: S100A4 MyoIIA, FGF22 binding, SIRT5 inh)
COc1ccc(NS(=O)(=O)c2cc(Br)cc3c2N(C(C)=O)CC3)cc1	miR122 inh 189.3 (no result: E-selectin induc)
